Measured values reported in ChEMBL document CHEMBL2380310, “Discovery of 7-oxopyrazolo[1,5-a]pyrimidine-6-carboxamides as potent and selective CB(2) cannabinoid receptor inverse agonists” (J Med Chem, 2013).
Activity calls are given as the source filed them. No cut-off for these calls is given here.

Key:
Homo sapiens = organism: Homo sapiens; experiment: Selectivity index, ratio of Ki for human CB1 receptor to Ki for human CB2 receptor
Cannabinoid receptor 2 [1] = molecular target: T1, Cannabinoid receptor 2 (Homo sapiens, UniProt P34972); experiment: Inverse agonist activity at human CB2 receptor expressed in CHO cell membrane assessed as increase in forskolin-stimulated cAMP production at 10 uM by scintillation counting analysis relative to WIN55212-2
T1 sequence (P34972 whole entry): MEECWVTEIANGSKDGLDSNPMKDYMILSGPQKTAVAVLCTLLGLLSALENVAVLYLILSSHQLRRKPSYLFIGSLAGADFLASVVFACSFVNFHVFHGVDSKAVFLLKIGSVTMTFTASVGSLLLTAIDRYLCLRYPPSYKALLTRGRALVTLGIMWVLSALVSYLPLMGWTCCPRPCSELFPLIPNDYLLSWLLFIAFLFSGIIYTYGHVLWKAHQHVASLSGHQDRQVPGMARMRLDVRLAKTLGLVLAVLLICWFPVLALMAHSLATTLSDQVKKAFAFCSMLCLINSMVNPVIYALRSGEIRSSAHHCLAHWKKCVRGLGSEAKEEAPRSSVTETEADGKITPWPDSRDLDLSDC
How it was run: (§1)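 Whole hCB₂ CHO cells (1 × 10⁶/assay) in HEPES-buffered saline with glucose, pH 7.4, preincubated 10 min at 37 °C with 0.5 mM Ro 20-1724. Compound at 1 or 10 μM with 1 μM forskolin. Stopped with cold 6% TCA, ether-extracted; cAMP measured by [³H]cAMP competition binding with adrenal binding protein. Expressed as % increase versus WIN 55,212-2 (set −100%); n = 4.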

Cannabinoid receptor 2 [2] = molecular target: T1, Cannabinoid receptor 2; experiment: Inverse agonist activity at human CB2 receptor expressed in CHO cell membrane assessed as increase in forskolin-stimulated cAMP production at 1 uM by scintillation counting analysis relative to WIN55212-2; how it was run: as §1
Cannabinoid receptor 2 [3] = molecular target: T1, Cannabinoid receptor 2; experiment: Displacement of [3H]CP-55940 from human CB2 receptor expressed in CHO cell membrane after 60 mins by scintillation counting analysis; assay type: cell membranes
How it was run: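 Human CB₂-expressing CHO cell membranes in 50 mM Tris-HCl, 0.5% BSA, 5 mM MgCl₂, 1 mM EDTA, pH 7.4. Binding of 0.5 nM [³H]CP-55,940 competed with 1 nM–10 μM compound for 60 min at 30 °C, then GF/C filtration and scintillation counting. Ki by Cheng-Prusoff from IC50; mean SEM of n = 4.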

Cannabinoid receptor 2 [4] = molecular target: T1, Cannabinoid receptor 2; experiment: Inverse agonist activity at human CB2 receptor expressed in CHO cell membrane assessed as increase in forskolin-stimulated cAMP production by scintillation counting analysis; assay type: functional, cell membranes
Cannabinoid receptor 1 [5] = molecular target: T2, Cannabinoid receptor 1 (Homo sapiens, UniProt P21554); experiment: Displacement of [3H]CP-55940 from human CB1 receptor expressed in CHO cell membrane after 90 mins by scintillation counting analysis; assay type: cell membranes
T2 sequence (P21554 whole entry): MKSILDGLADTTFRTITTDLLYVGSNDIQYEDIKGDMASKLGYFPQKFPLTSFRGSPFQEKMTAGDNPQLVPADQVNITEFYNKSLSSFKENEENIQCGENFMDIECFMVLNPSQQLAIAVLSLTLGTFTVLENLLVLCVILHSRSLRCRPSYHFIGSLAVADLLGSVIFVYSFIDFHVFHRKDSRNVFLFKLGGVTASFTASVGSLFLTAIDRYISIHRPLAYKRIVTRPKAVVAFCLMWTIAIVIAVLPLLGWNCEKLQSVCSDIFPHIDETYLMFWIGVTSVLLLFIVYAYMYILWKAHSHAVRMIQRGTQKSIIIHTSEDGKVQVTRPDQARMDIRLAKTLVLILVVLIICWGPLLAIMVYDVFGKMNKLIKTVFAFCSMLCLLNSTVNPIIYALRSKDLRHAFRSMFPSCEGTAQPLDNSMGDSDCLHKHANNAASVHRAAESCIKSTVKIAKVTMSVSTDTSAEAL
How it was run: (§2)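 Membranes from CHO cells stably expressing human CB₁ (G418-maintained), suspended in 50 mM Tris-HCl, 0.5% BSA, 5 mM MgCl₂, 2.5 mM EDTA, pH 7.4. Displacement of 0.5 nM [³H]CP-55,940 by 1 nM–10 μM compound, 90 min, 30 °C. Filtration on GF/C, scintillation counting. Cheng-Prusoff Ki, LIGAND fitting; mean SEM, n = 4.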

Cannabinoid receptor 1 [6] = molecular target: Cannabinoid receptor 1 (Rattus norvegicus, UniProt P20272); experiment: Displacement of [3H]CP-55940 from Sprague-Dawley rat brain CB1 receptor after 90 mins by scintillation counting analysis
Cannabinoid receptor 1 (Rattus norvegicus, UniProt P20272), sequence (P20272 whole entry): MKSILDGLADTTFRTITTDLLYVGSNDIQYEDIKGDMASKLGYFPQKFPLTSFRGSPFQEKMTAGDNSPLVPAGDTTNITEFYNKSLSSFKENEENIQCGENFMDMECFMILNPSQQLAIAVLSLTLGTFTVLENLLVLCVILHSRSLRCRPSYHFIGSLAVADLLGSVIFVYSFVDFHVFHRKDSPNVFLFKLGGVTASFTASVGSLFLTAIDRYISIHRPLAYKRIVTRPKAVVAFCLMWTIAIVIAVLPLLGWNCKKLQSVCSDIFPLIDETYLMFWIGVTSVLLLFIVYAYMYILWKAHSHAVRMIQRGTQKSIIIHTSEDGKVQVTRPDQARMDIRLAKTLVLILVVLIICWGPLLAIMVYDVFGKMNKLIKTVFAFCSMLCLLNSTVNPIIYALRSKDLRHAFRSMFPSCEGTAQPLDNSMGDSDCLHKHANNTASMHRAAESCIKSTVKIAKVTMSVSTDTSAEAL
How it was run: (§3)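 Competition with [³H]CP-55,940 (1.0 nM stated in rat CB₁ section; 0.5 nM in general protocol) against 1 nM–10 μM compound, 90 min at 30 °C. GF/C filtration, scintillation counting. Ki via Cheng-Prusoff; mean SEM, n = 4.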

Cannabinoid receptor 2 [7] = molecular target: T3, Cannabinoid receptor 2 (Rattus norvegicus, UniProt Q9QZN9); experiment: Displacement of [3H]CP-55940 from Sprague-Dawley rat spleen CB2 receptor after 60 mins by scintillation counting analysis
T3 sequence (Q9QZN9 whole entry): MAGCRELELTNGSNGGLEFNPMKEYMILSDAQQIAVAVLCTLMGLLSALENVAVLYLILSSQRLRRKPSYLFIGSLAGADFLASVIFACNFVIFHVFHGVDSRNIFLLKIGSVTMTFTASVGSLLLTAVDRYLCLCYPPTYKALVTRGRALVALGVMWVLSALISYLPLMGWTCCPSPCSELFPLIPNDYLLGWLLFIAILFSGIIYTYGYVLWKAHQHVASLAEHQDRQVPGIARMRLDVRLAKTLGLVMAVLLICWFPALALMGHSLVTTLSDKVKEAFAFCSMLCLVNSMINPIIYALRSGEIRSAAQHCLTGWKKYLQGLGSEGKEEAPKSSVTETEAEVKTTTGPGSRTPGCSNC
How it was run: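 Competed against 0.5 nM [³H]CP-55,940 using 1 nM–10 μM compound for 60 min at 30 °C. Bound ligand collected on GF/C filters and counted. Ki from IC50 by Cheng-Prusoff; mean SEM of n = 4.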

Cannabinoid receptor 1 [8] = molecular target: T2, Cannabinoid receptor 1; experiment: Displacement of [3H]CP-55940 from human CB1 receptor expressed in CHO cell membrane at > 10 uM after 90 mins by scintillation counting analysis; assay type: cell membranes; how it was run: as §2
[9] = molecular target: Cannabinoid receptor 1 (Rattus norvegicus) (UniProt P20272); experiment: Displacement of [3H]CP-55940 from Sprague-Dawley rat brain CB1 receptor at > 10 uM after 90 mins by scintillation counting analysis; how it was run: as §3
Cannabinoid receptor 1 (Rattus norvegicus), sequence (P20272 whole entry): as the sequence (P20272 whole entry) above

Cannabinoid receptor 2 [10] = molecular target: T1, Cannabinoid receptor 2; experiment: Inverse agonist activity at human CB2 receptor expressed in CHO cell membrane assessed as increase in forskolin-stimulated cAMP production at 1 to 10 uM by scintillation counting analysis in presence of WIN55212-2

Structure (SMILES)	Ratio Ki (Homo sapiens)	Activity (Cannabinoid receptor 2 [1])	Activity (Cannabinoid receptor 2 [2])	Ki (Cannabinoid receptor 2 [3])	EC50 (Cannabinoid receptor 2 [4])	Ki (Cannabinoid receptor 1 [5])	Ki (Cannabinoid receptor 1 [6])	Ki (Cannabinoid receptor 2 [7])	Activity (Cannabinoid receptor 1 [8])	Activity [9]	Activity (Cannabinoid receptor 2 [10])
CCCCCn1cc(C(=O)NC2CCCCCC2)c(=O)n2nc(C(C)(C)C)cc12	84	213%	151%	7.22 nM	351 nM	605 nM	650 nM	7.52 nM	–	–	–
CCCCCn1cc(C(=O)NC2CCCCCC2)c(=O)n2nc(-c3ccccc3Cl)cc12	> 970	69%	53%	10.3 nM	–	> 10000 nM	> 10000 nM	12.3 nM	35%	42%	–
CCCCCn1cc(C(=O)NC23CC4CC(CC(C4)C2)C3)c(=O)n2nc(-c3cccs3)cc12	> 1600	102%	89%	6.24 nM	–	> 10000 nM	> 10000 nM	7.52 nM	26%	22%	–
CCCCCn1cc(C(=O)NC2CCCCC2)c(=O)n2nc(-c3ccccc3C)cc12	> 250	94%	73%	40 nM	–	> 10000 nM	> 10000 nM	48 nM	16%	30%	–
CCCCCn1cc(C(=O)NC23CC4CC(CC(C4)C2)C3)c(=O)n2nc(-c3ccoc3)cc12	> 990	92%	56%	10.1 nM	–	> 10000 nM	> 10000 nM	12.4 nM	19%	17%	–
CCCCCn1cc(C(=O)NC23CC4CC(CC(C4)C2)C3)c(=O)n2nc(-c3ccccc3C)cc12	> 3500	184%	155%	2.86 nM	–	> 10000 nM	> 10000 nM	3.21 nM	22%	30%	–
CCCCCn1cc(C(=O)NC23CC4CC(CC(C4)C2)C3)c(=O)n2nc(-c3ccccc3)cc12	> 3910	195%	163%	2.56 nM	195 nM	> 10000 nM	> 10000 nM	2.74 nM	43%	40%	–
CCCCCn1cc(C(=O)NC2CCCCCC2)c(=O)n2nc(-c3ccc(C)cc3)cc12	> 970	107%	81%	10.3 nM	–	> 10000 nM	> 10000 nM	13.2 nM	39%	49%	–
CCCCCn1cc(C(=O)NC23CC4CC(CC(C4)C2)C3)c(=O)n2nc(C)c(-c3ccccc3)c12	> 55	51%	34%	181 nM	–	> 10000 nM	> 10000 nM	214 nM	15%	15%	–
CCCCCn1cc(C(=O)NC23CC4CC(CC(C4)C2)C3)c(=O)n2nc(CC)cc12	143	243%	173%	0.84 nM	95 nM	120 nM	150 nM	0.96 nM	–	–	Active
CCCCCn1cc(C(=O)NC23CC4CC(CC(C4)C2)C3)c(=O)n2nc(-c3ccc(Cl)cc3)cc12	> 2580	183%	144%	3.88 nM	–	> 10000 nM	> 10000 nM	4.21 nM	13%	10%	–
CCCCCn1cc(C(=O)NC2CCCCCC2)c(=O)n2nc(-c3ccco3)cc12	> 1520	88%	42%	6.57 nM	–	> 10000 nM	> 10000 nM	7.23 nM	16%	20%	–
CCCCCn1cc(C(=O)NC23CC4CC(CC(C4)C2)C3)c(=O)n2nc(-c3c(Cl)cccc3Cl)cc12	> 102	62%	38%	98 nM	–	> 10000 nM	> 10000 nM	110 nM	21%	18%	–
CCCCCn1cc(C(=O)NC23CC4CC(CC(C4)C2)C3)c(=O)n2nc(-c3ccccc3Cl)cc12	> 1610	136%	114%	6.21 nM	–	> 10000 nM	> 10000 nM	6.32 nM	41%	48%	–
